Source: ChEMBL document CHEMBL1153370, “New pyridazine derivatives: synthesis, chemistry and biological activity” (2009)

How the values were obtained:
Assay type in all cases: functional
Pseudomonas aeruginosa [1] = assay: Antibacterial activity Pseudomonas aeruginosa after 24 hrs at 30 degC by agar diffusion technique
Summary of the method: (§1)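 Agar diffusion method. Bacteria were maintained on Mueller Hinton agar, and the agar medium was inoculated with each test organism. Plates were incubated 24 h at 30 °C, then the diameter of the inhibition zone was measured in mm and reported as the mean diameter.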

Escherichia coli [2] = assay: Antibacterial activity Escherichia coli ATCC 25922 after 24 hrs at 30 degC by agar diffusion technique; summary of the method: as §1
Micrococcus luteus [3] = assay: Antibacterial activity Sarcina lutea ATCC 9341 after 24 hrs at 30 degC by agar diffusion technique; summary of the method: as §1
Candida albicans = assay: Antifungal activity Candida albicans ATCC 10231 after 48 hrs at 28 degC by agar diffusion technique
Summary of the method: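 Fungi were maintained on Mueller Hinton agar and tested by diffusion on agar seeded with the organism. After 48 h incubation at 28 °C, the inhibition zone diameter (mm, mean) was measured.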

Bacillus subtilis [4] = assay: Antibacterial activity Bacillus subtilis after 24 hrs at 30 degC by agar diffusion technique; summary of the method: as §1
Staphylococcus aureus [5] = assay: Antibacterial activity Staphylococcus aureus ATCC 25923 after 24 hrs at 30 degC by agar diffusion technique; summary of the method: as §1
Pseudomonas aeruginosa [6] = assay: Antibacterial activity Pseudomonas aeruginosa at 30 ug/disk after 24 hrs at 30 degC by agar diffusion technique; details: read-out: Diameter of inhibition zone; summary of the method: as §1
Staphylococcus aureus [7] = assay: Antibacterial activity Staphylococcus aureus ATCC 25923 at 30 ug/disk after 24 hrs at 30 degC by agar diffusion technique; details: ATCC 25923, 24 h, read-out: Diameter of inhibition zone; summary of the method: as §1
Micrococcus luteus [8] = assay: Antibacterial activity Sarcina lutea ATCC 9341 at 30 ug/disk after 24 hrs at 30 degC by agar diffusion technique; details: ATCC 9341, 24 h, read-out: Diameter of inhibition zone; summary of the method: as §1
Bacillus subtilis [9] = assay: Antibacterial activity Bacillus subtilis at 30 ug/disk after 24 hrs at 30 degC by agar diffusion technique; details: read-out: Diameter of inhibition zone; summary of the method: as §1
Escherichia coli [10] = assay: Antibacterial activity Escherichia coli ATCC 25922 at 30 ug/disk after 24 hrs at 30 degC by agar diffusion technique; details: ATCC 25922, 24 h, read-out: Diameter of inhibition zone
Summary of the method: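 Agar diffusion method; organisms kept on Mueller Hinton agar, and agar media were inoculated with the test culture. Bacterial plates incubated 24 h at 30 °C, then diameter of the inhibition zone measured in mm (mean diameter).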

SMILES	Diameter of inhibition zone (Pseudomonas aeruginosa [1]) [mm]	Diameter of inhibition zone (Escherichia coli [2]) [mm]	Diameter of inhibition zone (Micrococcus luteus [3]) [mm]	Diameter of inhibition zone (Candida albicans) [mm]	Diameter of inhibition zone (Bacillus subtilis [4]) [mm]	Diameter of inhibition zone (Staphylococcus aureus [5]) [mm]	zone of inhibition at 30 µg/disc (Pseudomonas aeruginosa [6]) [mm]	zone of inhibition at 30 µg/disc (Staphylococcus aureus [7]) [mm]	zone of inhibition at 30 µg/disc (Micrococcus luteus [8]) [mm]	zone of inhibition at 30 µg/disc (Bacillus subtilis [9]) [mm]	zone of inhibition at 30 µg/disc (Escherichia coli [10]) [mm]
COC(=O)c1c(C(=O)OC)c2cccnn2c1C(=O)c1ccc(C)cc1	19	25	65	29	26	46	–	–	–	–	–
N#C[C@H]1C[C@@H](C(=O)c2ccc(Cl)cc2)N2N=CC=C[C@@H]12	14	28	57	35	29	30	–	–	–	–	–
O=C(c1ccc(Cl)cc1)[C@H]1[C@@H]2C(=O)N(c3ccccc3)C(=O)[C@@H]2[C@@H]2C=CC=NN21	18	28	54	34	28	28	–	–	–	–	–
N#C[C@H]1C[C@@H](C(=O)c2ccc(F)cc2)N2N=CC=C[C@@H]12	14	20	50	23	27	26	–	–	–	–	–
COC(=O)[C@@H]1[C@H](C(=O)OC)[C@H](C(=O)c2ccc(F)cc2)N2N=CC=C[C@@H]12	18	35	60	24	37	29	–	–	–	–	–
O=C(N[C@H](CO)[C@H](O)c1ccc([N+](=O)[O-])cc1)C(Cl)Cl [CHLORAMPHENICOL]	–	–	–	–	–	–	19	30	40	26	25
CCOC(=O)c1cc(C(=O)c2ccc(F)cc2)n2ncccc12	20	23	48	22	22	27	–	–	–	–	–
COC(=O)c1c(C(=O)OC)c2cccnn2c1C(=O)c1ccc(F)cc1	15	21	52	21	23	27	–	–	–	–	–
COC(=O)c1c(C(=O)OC)c2cccnn2c1C(=O)c1ccc(Cl)cc1	18	31	57	24	26	30	–	–	–	–	–
COC(=O)[C@H]1[C@H](C(=O)OC)[C@H](C(=O)c2ccc(Cl)cc2)N2N=CC=C[C@@H]12	15	31	54	27	36	23	–	–	–	–	–
COC(=O)[C@H]1[C@H](C(=O)OC)[C@H](C(=O)c2ccc(C)cc2)N2N=CC=C[C@@H]12	17	37	59	29	38	47	–	–	–	–	–
Cc1ccc(C(=O)[C@@H]2C[C@H](C#N)[C@@H]3C=CC=NN23)cc1	19	23	67	30	39	46	–	–	–	–	–
CCOC(=O)c1cc(C(=O)c2ccc(Cl)cc2)n2ncccc12	20	33	48	30	25	25	–	–	–	–	–
COC(=O)[C@@H]1[C@H](C(=O)OC)[C@H](C(=O)c2ccc(Cl)cc2)N2N=CC=C[C@@H]12	18	32	56	25	39	33	–	–	–	–	–
O=C(C[n+]1ccccn1)c1ccc(Cl)cc1.[Br-]	20	36	57	29	32	36	–	–	–	–	–
O=C(C[n+]1ccccn1)c1ccc(F)cc1.[Br-]	20	31	61	19	31	38	–	–	–	–	–
Cc1ccc(C(=O)[C@H]2[C@@H]3C(=O)N(c4ccccc4)C(=O)[C@@H]3[C@@H]3C=CC=NN32)cc1	18	24	73	29	37	31	–	–	–	–	–
O=C(c1ccc(F)cc1)[C@H]1[C@@H]2C(=O)N(c3ccccc3)C(=O)[C@@H]2[C@@H]2C=CC=NN21	16	25	63	25	28	27	–	–	–	–	–
Cc1ccc(C(=O)C[n+]2ccccn2)cc1.[Br-]	20	25	81	27	40	47	–	–	–	–	–
COC(=O)[C@H]1[C@H](C(=O)OC)[C@H](C(=O)c2ccc(F)cc2)N2N=CC=C[C@@H]12	17	35	51	27	35	29	–	–	–	–	–
COC(=O)[C@@H]1[C@H](C(=O)OC)[C@H](C(=O)c2ccc(C)cc2)N2N=CC=C[C@@H]12	19	37	62	30	39	41	–	–	–	–	–
CCOC(=O)c1cc(C(=O)c2ccc(C)cc2)n2ncccc12	18	25	56	28	37	40	–	–	–	–	–
